What was measured:
[1] = target: RAF proto-oncogene serine/threonine-protein kinase (Homo sapiens) (UniProt P04049); assay: Inhibition of c-Raf at 5 uM
Mus musculus [2] = assay: Toxicity in Swiss Webster mouse assessed as hemoglobin level at 10 mg/kg, ip daily for 7 days measured after 7 days; type: organism-based; design: dose 10 mg/kg, route intraperitoneal; conditions: in vivo, 168 h
Mus musculus [3] = assay: Toxicity in Swiss Webster mouse assessed as alanine aminotransferase level at 3 mg/kg, ip daily for 7 days measured after 7 days; type: organism-based; design: dose 3 mg/kg, route intraperitoneal; conditions: in vivo, 168 h
Mus musculus [4] = assay: Toxicity in Swiss Webster mouse assessed as lymphocyte count at 50 mg/kg, ip daily for 7 days measured after 7 days; type: organism-based; design: dose 50 mg/kg, route intraperitoneal; conditions: in vivo, 168 h
[5] = target: Serine/threonine-protein kinase Sgk1 (Homo sapiens) (UniProt O00141); assay: Inhibition of SGK1 at 5 uM
Mus musculus [6] = assay: Toxicity in Swiss Webster mouse assessed as hemoglobin level at 3 mg/kg, ip daily for 7 days measured after 7 days; type: organism-based; design: dose 3 mg/kg, route intraperitoneal
Mus musculus [7] = assay: Toxicity in Swiss Webster mouse assessed as glucose level at 10 mg/kg, ip daily for 7 days measured after 7 days; type: organism-based; design: dose 10 mg/kg, route intraperitoneal; conditions: in vivo, 168 h
Mus musculus [8] = assay: Toxicity in Swiss Webster mouse assessed as alkaline phosphatase level at 10 mg/kg, ip daily for 7 days measured after 7 days; type: organism-based; design: dose 10 mg/kg, route intraperitoneal; conditions: in vivo, 168 h
[9] = target: Insulin receptor (Homo sapiens) (UniProt P06213); assay: Inhibition of INSR at 5 uM
[10] = target: Serine/threonine-protein kinase Chk2 (Homo sapiens) (UniProt O96017); assay: Inhibition of CHK2 at 5 uM
[11] = target: Rho-associated protein kinase 2 (Homo sapiens) (UniProt O75116); assay: Inhibition of ROCK2 at 5 uM
[12] = target: Ribosomal protein S6 kinase alpha-1 (Homo sapiens) (UniProt Q15418); assay: Inhibition of RSK1 at 5 uM
Chain of Ribosomal protein S6 kinase alpha-1 (Homo sapiens) (Q15418 whole entry): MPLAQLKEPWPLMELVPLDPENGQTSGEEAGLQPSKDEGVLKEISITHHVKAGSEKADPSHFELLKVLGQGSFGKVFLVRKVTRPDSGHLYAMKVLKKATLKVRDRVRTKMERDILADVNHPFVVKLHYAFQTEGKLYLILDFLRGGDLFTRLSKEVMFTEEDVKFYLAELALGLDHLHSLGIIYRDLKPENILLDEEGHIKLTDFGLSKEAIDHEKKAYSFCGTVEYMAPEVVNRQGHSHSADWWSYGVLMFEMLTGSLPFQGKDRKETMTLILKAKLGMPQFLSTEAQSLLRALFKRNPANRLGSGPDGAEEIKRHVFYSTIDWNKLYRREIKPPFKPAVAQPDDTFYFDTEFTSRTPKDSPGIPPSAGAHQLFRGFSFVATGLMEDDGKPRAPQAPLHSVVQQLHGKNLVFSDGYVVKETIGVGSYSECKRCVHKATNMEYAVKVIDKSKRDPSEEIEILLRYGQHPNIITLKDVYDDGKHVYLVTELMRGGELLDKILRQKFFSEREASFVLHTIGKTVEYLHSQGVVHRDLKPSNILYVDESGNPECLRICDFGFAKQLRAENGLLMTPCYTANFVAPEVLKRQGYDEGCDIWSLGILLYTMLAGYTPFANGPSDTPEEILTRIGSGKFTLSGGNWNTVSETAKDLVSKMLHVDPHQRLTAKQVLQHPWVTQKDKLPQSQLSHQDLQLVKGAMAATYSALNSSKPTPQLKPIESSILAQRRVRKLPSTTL

[13] = target: Tyrosine-protein kinase Lck (Homo sapiens) (UniProt P06239); assay: Inhibition of LCK at 5 uM
Chain of Tyrosine-protein kinase Lck (Homo sapiens) (P06239 2-509 limits assumed): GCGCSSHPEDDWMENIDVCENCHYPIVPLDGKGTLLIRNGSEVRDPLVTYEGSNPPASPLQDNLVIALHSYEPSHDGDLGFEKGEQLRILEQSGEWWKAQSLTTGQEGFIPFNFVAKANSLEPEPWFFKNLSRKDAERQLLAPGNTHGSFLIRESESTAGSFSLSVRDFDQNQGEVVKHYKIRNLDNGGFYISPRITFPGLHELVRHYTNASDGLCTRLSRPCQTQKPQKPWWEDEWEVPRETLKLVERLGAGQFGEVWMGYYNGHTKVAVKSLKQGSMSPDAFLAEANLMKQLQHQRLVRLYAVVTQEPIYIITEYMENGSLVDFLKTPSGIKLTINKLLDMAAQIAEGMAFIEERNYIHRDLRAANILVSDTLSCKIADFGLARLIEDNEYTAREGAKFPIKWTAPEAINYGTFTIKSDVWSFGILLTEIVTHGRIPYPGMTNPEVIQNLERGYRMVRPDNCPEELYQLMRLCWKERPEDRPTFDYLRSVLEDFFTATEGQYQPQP

[14] = target: Serine/threonine-protein kinase pim-2 (Homo sapiens, UniProt Q9P1W9); assay: Inhibition of PIM2 at 5 uM
Chain of Serine/threonine-protein kinase pim-2 (Q9P1W9 whole entry, looked up): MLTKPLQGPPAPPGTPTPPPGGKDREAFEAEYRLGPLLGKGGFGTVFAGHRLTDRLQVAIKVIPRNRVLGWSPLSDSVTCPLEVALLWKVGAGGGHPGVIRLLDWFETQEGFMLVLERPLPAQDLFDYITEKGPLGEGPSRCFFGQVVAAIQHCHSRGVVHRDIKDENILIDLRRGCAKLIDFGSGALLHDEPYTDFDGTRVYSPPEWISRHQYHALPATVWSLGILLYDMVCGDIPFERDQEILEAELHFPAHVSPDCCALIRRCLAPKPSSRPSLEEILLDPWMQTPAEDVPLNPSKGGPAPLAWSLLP

Mus musculus [15] = assay: Toxicity in Swiss Webster mouse assessed as amylase level at 50 mg/kg, ip daily for 7 days measured after 7 days; type: organism-based; design: dose 50 mg/kg, route intraperitoneal; conditions: in vivo, 168 h
[16] = target: Dual specificity tyrosine-phosphorylation-regulated kinase 1A (Homo sapiens) (UniProt Q13627); assay: Inhibition of DYRK1alpha at 5 uM
[17] = target: Receptor-type tyrosine-protein kinase FLT3 (Homo sapiens) (UniProt P36888); assay: Inhibition of FLT3 at 5 uM
Mus musculus [18] = assay: Toxicity in Swiss Webster mouse assessed as blood urea nitrogen level at 3 mg/kg, ip daily for 7 days measured after 7 days; type: organism-based; design: dose 3 mg/kg, route intraperitoneal; conditions: in vivo, 168 h
Mus musculus [19] = assay: Toxicity in Swiss Webster mouse assessed as amylase level at 3 mg/kg, ip daily for 7 days measured after 7 days; type: organism-based; design: dose 3 mg/kg, route intraperitoneal; conditions: in vivo, 168 h
[20] = test system: Receptor-type tyrosine-protein kinase FLT3 (Homo sapiens), P36888 [D835Y]; assay: Inhibition of FLT3(D835Y) at 5 uM
Mus musculus [21] = assay: Toxicity in Swiss Webster mouse assessed as alkaline phosphatase level at 3 mg/kg, ip daily for 7 days measured after 7 days; type: organism-based; design: dose 3 mg/kg, route intraperitoneal; conditions: in vivo, 168 h
Mus musculus [22] = assay: Toxicity in Swiss Webster mouse assessed as blood urea nitrogen level at 50 mg/kg, ip daily for 7 days measured after 7 days; type: organism-based; design: dose 50 mg/kg, route intraperitoneal; conditions: in vivo, 168 h
[23] = Inhibition of PKA at 5 uM
Mus musculus [24] = assay: Toxicity in Swiss Webster mouse assessed as alanine aminotransferase level at 10 mg/kg, ip daily for 7 days measured after 7 days; type: organism-based; design: dose 10 mg/kg, route intraperitoneal; conditions: in vivo, 168 h
[25] = Inhibition of PKGalpha at 5 uM
Mus musculus [26] = assay: Toxicity in Swiss Webster mouse assessed as K+ level at 3 mg/kg, ip daily for 7 days measured after 7 days; type: organism-based; design: dose 3 mg/kg, route intraperitoneal; conditions: in vivo, 168 h
Mus musculus [27] = assay: Toxicity in Swiss Webster mouse assessed as monocyte count at 50 mg/kg, ip daily for 7 days measured after 7 days; type: organism-based; design: dose 50 mg/kg, route intraperitoneal; conditions: in vivo, 168 h
[28] = target: Tyrosine-protein kinase Fyn (Homo sapiens) (UniProt P06241); assay: Inhibition of FYN at 5 uM
[29] = target: Serine/threonine-protein kinase PAK 2 (Homo sapiens) (UniProt Q13177); assay: Inhibition of PAK2 at 5 uM
Mus musculus [30] = assay: Toxicity in Swiss Webster mouse assessed as alkaline phosphatase level at 50 mg/kg, ip daily for 7 days measured after 7 days; type: organism-based; design: dose 50 mg/kg, route intraperitoneal; conditions: in vivo, 168 h
[31] = target: Hepatocyte growth factor receptor (Homo sapiens) (UniProt P08581); assay: Inhibition of MET at 5 uM
Chain of Hepatocyte growth factor receptor (Homo sapiens) (P08581 whole entry): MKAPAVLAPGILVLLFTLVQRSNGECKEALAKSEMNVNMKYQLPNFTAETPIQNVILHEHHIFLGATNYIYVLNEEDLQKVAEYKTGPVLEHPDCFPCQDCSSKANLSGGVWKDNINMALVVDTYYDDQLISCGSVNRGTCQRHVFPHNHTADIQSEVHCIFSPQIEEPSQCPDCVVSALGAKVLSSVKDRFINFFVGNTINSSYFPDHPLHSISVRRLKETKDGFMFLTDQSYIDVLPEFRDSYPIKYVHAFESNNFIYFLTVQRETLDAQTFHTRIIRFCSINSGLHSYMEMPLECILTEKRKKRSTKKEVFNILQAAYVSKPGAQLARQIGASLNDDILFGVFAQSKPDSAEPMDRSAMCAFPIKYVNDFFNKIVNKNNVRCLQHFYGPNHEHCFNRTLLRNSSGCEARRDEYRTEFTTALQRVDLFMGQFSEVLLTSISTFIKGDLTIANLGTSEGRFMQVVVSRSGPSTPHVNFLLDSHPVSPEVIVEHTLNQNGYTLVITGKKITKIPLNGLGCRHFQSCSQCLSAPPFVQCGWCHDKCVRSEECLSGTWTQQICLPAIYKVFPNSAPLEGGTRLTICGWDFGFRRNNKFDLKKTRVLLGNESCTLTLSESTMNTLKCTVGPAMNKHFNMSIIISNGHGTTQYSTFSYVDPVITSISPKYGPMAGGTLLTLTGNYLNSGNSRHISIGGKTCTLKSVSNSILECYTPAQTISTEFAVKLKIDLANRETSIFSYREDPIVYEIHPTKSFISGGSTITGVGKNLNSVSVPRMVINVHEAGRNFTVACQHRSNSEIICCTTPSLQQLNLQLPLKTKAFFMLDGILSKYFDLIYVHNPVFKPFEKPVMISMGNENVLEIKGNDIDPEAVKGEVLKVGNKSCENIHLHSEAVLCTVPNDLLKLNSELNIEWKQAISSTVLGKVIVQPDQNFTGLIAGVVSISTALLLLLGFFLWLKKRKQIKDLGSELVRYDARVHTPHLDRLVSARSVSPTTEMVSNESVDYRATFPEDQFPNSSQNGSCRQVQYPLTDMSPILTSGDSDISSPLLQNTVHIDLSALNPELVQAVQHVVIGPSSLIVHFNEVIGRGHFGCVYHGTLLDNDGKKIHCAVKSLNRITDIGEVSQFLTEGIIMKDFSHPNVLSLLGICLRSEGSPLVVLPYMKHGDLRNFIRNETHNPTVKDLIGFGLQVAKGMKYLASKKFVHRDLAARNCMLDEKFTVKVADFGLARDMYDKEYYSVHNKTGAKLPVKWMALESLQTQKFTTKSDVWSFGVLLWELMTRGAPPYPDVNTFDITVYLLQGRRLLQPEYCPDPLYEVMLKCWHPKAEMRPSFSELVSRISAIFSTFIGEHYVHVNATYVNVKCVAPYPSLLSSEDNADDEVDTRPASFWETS

[32] = target: Serine/threonine-protein kinase D2 (Homo sapiens) (UniProt Q9BZL6); assay: Inhibition of PKD2 at 5 uM
Mus musculus [33] = assay: Toxicity in Swiss Webster mouse assessed as monocyte count at 3 mg/kg, ip daily for 7 days measured after 7 days; type: organism-based; design: dose 3 mg/kg, route intraperitoneal; conditions: in vivo, 168 h
Mus musculus [34] = assay: Toxicity in Swiss Webster mouse assessed as white blood cell count at 10 mg/kg, ip daily for 7 days measured after 7 days; type: organism-based; design: dose 10 mg/kg, route intraperitoneal; conditions: in vivo, 168 h
Outline: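 Six-week-old female Swiss Webster mice (about 25 g) received intraperitoneal injections daily for 7 days. Doses were 3, 10 or 50 mg/kg, with a vehicle group (30% PEG-400, 5% Tween-80, 65% DMSO). Values are reported as ranges per group.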

Mus musculus [35] = assay: Toxicity in Swiss Webster mouse assessed as albumin level at 10 mg/kg, ip daily for 7 days measured after 7 days; type: organism-based; design: dose 10 mg/kg, route intraperitoneal; conditions: in vivo, 168 h
Mus musculus [36] = assay: Toxicity in Swiss Webster mouse assessed as creatinine level at 3 mg/kg, ip daily for 7 days measured after 7 days; type: organism-based; design: dose 3 mg/kg, route intraperitoneal; conditions: in vivo, 168 h
Mus musculus [37] = assay: Toxicity in Swiss Webster mouse assessed as blood urea nitrogen level at 10 mg/kg, ip daily for 7 days measured after 7 days; type: organism-based; design: dose 10 mg/kg, route intraperitoneal; conditions: in vivo, 168 h
[38] = target: 3-phosphoinositide-dependent protein kinase 1 (PDPK1) (Homo sapiens) (UniProt O15530); assay: Inhibition of PDK1 at 5 uM
Chain of 3-phosphoinositide-dependent protein kinase 1 (PDPK1) (Homo sapiens) (O15530 whole entry, looked up): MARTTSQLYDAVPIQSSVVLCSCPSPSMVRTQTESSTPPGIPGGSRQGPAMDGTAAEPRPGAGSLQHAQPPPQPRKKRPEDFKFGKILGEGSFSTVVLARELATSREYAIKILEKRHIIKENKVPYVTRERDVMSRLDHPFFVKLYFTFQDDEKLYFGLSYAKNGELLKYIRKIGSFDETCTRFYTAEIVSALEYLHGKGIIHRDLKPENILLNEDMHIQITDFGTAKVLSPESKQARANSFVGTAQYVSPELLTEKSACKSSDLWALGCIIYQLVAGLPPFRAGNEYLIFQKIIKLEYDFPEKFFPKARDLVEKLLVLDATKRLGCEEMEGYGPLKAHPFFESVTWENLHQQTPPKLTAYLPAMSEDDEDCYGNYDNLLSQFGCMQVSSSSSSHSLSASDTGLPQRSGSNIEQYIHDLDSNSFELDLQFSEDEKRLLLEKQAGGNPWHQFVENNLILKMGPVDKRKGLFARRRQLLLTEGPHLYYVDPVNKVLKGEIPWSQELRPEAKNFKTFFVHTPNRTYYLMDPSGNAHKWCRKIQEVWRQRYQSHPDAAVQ

[39] = target: RAC-gamma serine/threonine-protein kinase (Homo sapiens) (UniProt Q9Y243); assay: Inhibition of AKT3 at 5 uM
[40] = target: Aurora kinase A (Homo sapiens) (UniProt O14965); assay: Inhibition of AurA at 5 uM
Mus musculus [41] = assay: Toxicity in Swiss Webster mouse assessed as albumin level at 50 mg/kg, ip daily for 7 days measured after 7 days; type: organism-based; design: dose 50 mg/kg, route intraperitoneal; conditions: in vivo, 168 h
[42] = target: Proto-oncogene tyrosine-protein kinase Src (Homo sapiens) (UniProt P12931); assay: Inhibition of SRC at 5 uM
[43] = target: Platelet-derived growth factor receptor alpha (Homo sapiens) (UniProt P16234); assay: Inhibition of PDGFRalpha at 5 uM
Chain of Platelet-derived growth factor receptor alpha (Homo sapiens) (P16234 whole entry): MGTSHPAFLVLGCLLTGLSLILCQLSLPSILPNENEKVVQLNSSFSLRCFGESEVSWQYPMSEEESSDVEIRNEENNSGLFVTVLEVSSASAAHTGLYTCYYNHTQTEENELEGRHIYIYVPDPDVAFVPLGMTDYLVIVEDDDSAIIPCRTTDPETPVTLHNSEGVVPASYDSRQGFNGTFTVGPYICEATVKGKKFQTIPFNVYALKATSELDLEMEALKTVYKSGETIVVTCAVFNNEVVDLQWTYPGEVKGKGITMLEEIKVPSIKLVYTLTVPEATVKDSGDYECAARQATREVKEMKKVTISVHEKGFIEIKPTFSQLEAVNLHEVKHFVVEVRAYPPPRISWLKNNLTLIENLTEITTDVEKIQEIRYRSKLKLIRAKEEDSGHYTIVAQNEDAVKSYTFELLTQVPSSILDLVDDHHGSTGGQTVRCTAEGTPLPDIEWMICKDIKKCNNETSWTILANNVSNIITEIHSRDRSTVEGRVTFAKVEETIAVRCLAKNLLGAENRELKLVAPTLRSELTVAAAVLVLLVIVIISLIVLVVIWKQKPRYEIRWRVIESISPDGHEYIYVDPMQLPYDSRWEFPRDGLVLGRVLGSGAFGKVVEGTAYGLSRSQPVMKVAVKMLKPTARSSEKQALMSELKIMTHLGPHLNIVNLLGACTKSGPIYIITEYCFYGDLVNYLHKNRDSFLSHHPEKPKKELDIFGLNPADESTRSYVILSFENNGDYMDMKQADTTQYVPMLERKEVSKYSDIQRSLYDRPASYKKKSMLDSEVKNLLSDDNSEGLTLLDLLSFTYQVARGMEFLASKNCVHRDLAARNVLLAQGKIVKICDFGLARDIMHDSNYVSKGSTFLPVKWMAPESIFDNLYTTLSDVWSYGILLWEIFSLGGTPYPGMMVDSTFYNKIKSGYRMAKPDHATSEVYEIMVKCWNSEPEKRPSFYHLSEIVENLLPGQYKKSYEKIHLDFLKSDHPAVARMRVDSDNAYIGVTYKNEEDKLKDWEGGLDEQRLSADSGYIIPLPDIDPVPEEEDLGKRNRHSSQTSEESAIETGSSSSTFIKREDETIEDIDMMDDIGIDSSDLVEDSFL

[44] = target: Glycogen synthase kinase-3 beta (Homo sapiens) (UniProt P49841); assay: Inhibition of GSK3-beta at 5 uM
[45] = target: Calcium/calmodulin-dependent protein kinase type IV (Homo sapiens) (UniProt Q16566); assay: Inhibition of CAMK4 at 5 uM
Chain of Calcium/calmodulin-dependent protein kinase type IV (Homo sapiens) (Q16566 whole entry): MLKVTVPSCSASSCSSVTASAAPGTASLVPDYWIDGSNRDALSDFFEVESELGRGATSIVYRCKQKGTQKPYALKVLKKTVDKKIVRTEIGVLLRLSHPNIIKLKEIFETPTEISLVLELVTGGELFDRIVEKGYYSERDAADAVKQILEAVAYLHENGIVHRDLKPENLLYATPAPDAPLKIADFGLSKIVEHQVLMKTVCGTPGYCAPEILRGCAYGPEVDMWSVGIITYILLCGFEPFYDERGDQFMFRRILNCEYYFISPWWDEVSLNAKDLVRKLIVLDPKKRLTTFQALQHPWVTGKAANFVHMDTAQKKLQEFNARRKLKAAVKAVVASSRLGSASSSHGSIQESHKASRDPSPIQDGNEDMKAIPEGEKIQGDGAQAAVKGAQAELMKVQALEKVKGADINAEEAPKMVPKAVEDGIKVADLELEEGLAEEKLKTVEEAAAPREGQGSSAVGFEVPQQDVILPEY

Mus musculus [46] = assay: Toxicity against mouse JC cells xenografted BALB/c mouse assessed as loss of body weight at 50 mg/kg, ip for 5 days per week; type: organism-based; design: dose 50 mg/kg, route intraperitoneal; conditions: in vivo, 120 h
Mus musculus [47] = assay: Toxicity in Swiss Webster mouse assessed as creatinine level at 50 mg/kg, ip daily for 7 days measured after 7 days; type: organism-based; design: dose 50 mg/kg, route intraperitoneal; conditions: in vivo, 168 h

CCCOc1ccc(/C=C2\SC(=O)NC2=O)cc1
inhibition [1]: -1%
Activity (Mus musculus [2]): 11.7 g/dL
Activity (Mus musculus [3]): 40 U/L
Activity (Mus musculus [4]): 3.5 ×10⁹ /L
inhibition [5]: 5%
Activity (Mus musculus [6]): 12.8 g/dL
Activity (Mus musculus [7]): 87 mg/dL
Activity (Mus musculus [8]): 85 U/L
inhibition [9]: 4%
inhibition [10]: 4%
inhibition [11]: 5%
inhibition [12]: 5%
inhibition [13]: 3%
inhibition [14]: 62%
Activity (Mus musculus [15]): 760 U/L
inhibition [16]: 68%
inhibition [17]: 1%
Activity (Mus musculus [18]): 17 mg/dL
Activity (Mus musculus [19]): 878 U/L
inhibition [20]: 9%
Activity (Mus musculus [21]): 85 U/L
Activity (Mus musculus [22]): 14 mg/dL
inhibition [23]: 3%
Activity (Mus musculus [24]): 44 U/L
inhibition [25]: 0%
Activity (Mus musculus [26]): 7.3 mmol/L
Activity (Mus musculus [27]): 0.04 ×10⁹ /L
inhibition [28]: 0%
inhibition [29]: -1%
Activity (Mus musculus [30]): 80 U/L
inhibition [31]: -6%
inhibition [32]: -3%
Activity (Mus musculus [33]): 0.11 ×10⁹ /L
Activity (Mus musculus [34]): 4.95 ×10⁹ /L
Activity (Mus musculus [35]): 2.9 g/dL
Activity (Mus musculus [36]): 0.2 mg/dL
Activity (Mus musculus [37]): 11 mg/dL
inhibition [38]: 1%
inhibition [39]: 3%
inhibition [40]: 4%
Activity (Mus musculus [41]): 2.6 g/dL
inhibition [42]: 4%
inhibition [43]: 6%
inhibition [44]: 3%
inhibition [45]: -8%
Activity (Mus musculus [46]): Non-toxic
Activity (Mus musculus [47]): 0.2 mg/dL
